Data reported in ChEMBL document CHEMBL1938301, “Cyclohexane 1,3-diones and their inhibition of mutant SOD1-dependent protein aggregation and toxicity in PC12 cells” (Bioorg Med Chem, 2012).
Calls of active or inactive are those of the source.

Tests used:
[1] = (§1) Inhibition of SOD1 G93A mutant protein aggregation-mediated cytotoxicity in rat PC12 cells expressing yellow fluorescent protein assessed as increase in cell viability; assay type: cell-based; settings: PC-12
PC-12 [2] = test: Inhibition of SOD1 G93A mutant protein aggregation-mediated cytotoxicity in rat PC12 cells expressing yellow fluorescent protein assessed as increase in cell viability relative to radicicol; assay type: cell-based; set-up: concentration or dose not given beside the values
In short: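 PC12 cells expressing G93A SOD1-YFP; MG132 proteasome inhibition induces cytotoxic mutant SOD1 aggregates. Cell survival measured as protection read-out; efficacy expressed relative to radicicol positive control.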

PC-12 [3] = test: Cytoprotective activity against MG132-induced cytotoxicity in rat PC12 cells assessed as cell viability at 100 uM pre-treated for 24 hrs before MG132-induction measured after 48 hrs by Calcein-AM-based fluorimetry; assay type: functional
SH-SY5Y = test: Cytoprotective activity against MG132-induced cytotoxicity in human SH-SY5Y cells assessed as cell viability at 100 uM pre-treated for 24 hrs before MG132-induction measured after 48 hrs by Calcein-AM-based fluorimetry; assay type: functional
Cerebral cortex neuron = test: Cytoprotective activity against MG132-induced cytotoxicity in rat primary cortical neurons cells assessed as cell viability at 100 uM pre-treated for 24 hrs before MG132-induction measured after 48 hrs by Calcein-AM-based fluorimetry; assay type: functional
In short: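 Neurons from E18 rat cortex (Sprague-Dawley or Fischer 344), papain-dissociated, plated at 20,000 cells/well on poly-D-lysine, cultured 5 days in Neurobasal/B27 (~90% neurons). Six-point series from 100 μM top in roughly one-third steps, 24 h pre-incubation, then MG132 100 nM final. Viability read 48 h later by Calcein-AM (1 μM, 20 min, RT) fluorescence. Active if ≥5 SD above MG132 controls.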

HEK293 = test: Cytoprotective activity against MG132-induced cytotoxicity in human HEK293 cells assessed as cell viability at 100 uM pre-treated for 24 hrs before MG132-induction measured after 48 hrs by Calcein-AM-based fluorimetry; assay type: functional
HeLa = test: Cytoprotective activity against MG132-induced cytotoxicity in human HeLa cells assessed as cell viability at 100 uM pre-treated for 24 hrs before MG132-induction measured after 48 hrs by Calcein-AM-based fluorimetry; assay type: functional
PC-12 [4] = test: as §1; assay type: cell-based

| Compound | EC50 [1] [nM] | Efficacy (PC-12 [2]) [%] | other results |
| --- | --- | --- | --- |
| O=C1CC(=O)CC(c2cc(-c3ccccc3)cc(-c3ccccc3)c2)C1 | 2530 | 100 |  |
| O=C1CC(=O)CC(c2cc(-c3ccc(F)cc3)cc(-c3ccc(F)cc3)c2)C1 | 3070 | 100 |  |
| O=C1CC(=O)CC(c2c(Cl)cc(Cl)cc2Cl)C1 | 7010 | 100 |  |
| O=C1CC(=O)CC(COc2cc(C(F)(F)F)cc(C(F)(F)F)c2)C1 | 700 | 100 |  |
| O=C1CC(=O)CC(c2ccccc2F)C1 | > 32000 | 100 |  |
| COc1cc(OC)cc(C2CC(=O)CC(=O)C2)c1 | 5200 | 100 |  |
| CCc1ccc(C2CC(=O)CC(=O)C2)cc1 | 2220 | 100 |  |
| O=C1CC(=O)CC(CC(c2ccccc2)c2ccccc2)C1 | 3430 | 100 |  |
| CSc1ccc(C2CC(=O)CC(=O)C2)cc1 | > 32000 | 100 |  |
| CC(C)(C)c1ccc(C2CC(=O)CC(=O)C2)cc1 | 9930 | 100 |  |
| O=C1CC(=O)CC(c2ccc(C(F)(F)F)cc2)C1 | 8300 | 100 |  |
| CCc1ccccc1C1CC(=O)CC(=O)C1 | 3160 | 100 |  |
| O=C1CC(=O)CC(c2ccc(-c3cccc(Cl)c3)o2)C1 | 2710 | 100 |  |
| O=C1CC(=O)CC(c2cc(Cl)cc(Cl)c2)C1 | 2350 | 100 |  |
| CCCCCc1ccc(C2CC(=O)CC(=O)C2)cc1 | 2010 | 100 |  |
| O=C1CC(=O)N(CCc2ccccc2)C(=O)N1CCc1ccccc1 |  | 100 | Activity (PC-12 [3]): Active; Activity (SH-SY5Y): Active; Activity (Cerebral cortex neuron): Active; Activity (HEK293): Active; Activity (HeLa): Active |
| O=C1CC(=O)CC(c2ccccc2Cl)C1 | > 32000 | 100 |  |
| O=C1CC(=O)CC([C@@H]2C[C@H]2c2cc(C(F)(F)F)cc(C(F)(F)F)c2)C1 (racemic) | 700 | 100 |  |
| CC(C)c1cccc(C2CC(=O)CC(=O)C2)c1 | 1580 | 100 |  |
| O=C1CC(=O)CC(c2cccc(Oc3ccc(Cl)cc3)c2)C1 | 2180 | 100 |  |
| O=C1CC(=O)CC(c2cccc(Oc3cc(Cl)cc(Cl)c3)c2)C1 | 6660 | 100 |  |
| CCOc1cccc(C2CC(=O)CC(=O)C2)c1OCC | 3990 | 100 |  |
| O=C1CC(=O)CC(c2ccccc2C(F)(F)F)C1 | 3200 | 100 |  |
| O=C1CC(=O)CC(c2c(Cl)cccc2Cl)C1 | 24300 | 100 |  |

| Compound | EC50 [1] [nM] | Efficacy (PC-12 [2]) [%] | other results |
| --- | --- | --- | --- |
| O=C1CC(=O)CC(c2ccc(OCc3ccccc3)cc2)C1 | > 32000 | 100 |  |
| CC(c1ccccc1)C1CC(=O)CC(=O)C1 (racemic) | 5850 | 100 |  |
| O=C1CC(=O)CC(c2cc(Cl)cc(-c3ccccc3)c2)C1 | 1100 | 100 |  |
| O=C1CC(=O)CC(Cc2ccccc2)C1 | 1820 | 100 |  |
| O=C1CC(=O)CC(c2cccc(-c3ccc(Cl)cc3)c2)C1 | 3510 | 100 |  |
| CCCCc1ccc(C2CC(=O)CC(=O)C2)cc1 | 2710 | 100 |  |
| O=C1CC(=O)CC(c2cc(-c3ccccc3)cc(C(F)(F)F)c2)C1 | 730 | 100 |  |
| O=C1CC(=O)CC(c2ccccc2Br)C1 | > 32000 | 100 |  |
| O=C1CC(=O)CC(c2cc(F)cc(F)c2)C1 | 8200 | 100 |  |
| O=C1CC(=O)CC(c2ccc(F)cc2F)C1 | > 32000 | 100 |  |
| Cc1cccc(C2CC(=O)CC(=O)C2)c1C | 2390 | 100 |  |
| Cc1cccc(C2CC(=O)CC(=O)C2)c1 | 4810 | 100 |  |
| O=C1CC(=O)CC(c2ccc(OCCCc3ccccc3)cc2)C1 | 1300 | 100 |  |
| O=C1CC(=O)CC(c2ccoc2)C1 | > 32000 | 100 |  |
| O=c1cc(COc2cc(Cl)cc(Cl)c2)[nH][nH]1 |  |  | Activity (PC-12 [3]): Active; Activity (SH-SY5Y): Active; Activity (Cerebral cortex neuron): Active; Activity (HEK293): Active; Activity (HeLa): Active |
| CC(C)(C)OC(=O)N1CCN(c2ccc(C3CC(=O)CC(=O)C3)cc2)CC1 | 8290 | 100 |  |
| CCOc1ccc(C2CC(=O)CC(=O)C2)c(OCC)c1 | 1490 | 100 |  |
| O=C1CC(=O)CC(c2ccc(OCCOc3ccccc3)cc2)C1 | 1560 | 100 |  |
| O=C1CC(=O)CC(c2c(F)cccc2F)C1 | > 32000 | 100 |  |
| O=C1CC(=O)CC(c2cccc(C(F)(F)F)c2)C1 | 3330 | 100 |  |
| Cc1cc(C)cc(CC2CC(=O)CC(=O)C2)c1 | 900 | 100 |  |
| O=C1CC(=O)CC(c2cccc(OC(F)(F)F)c2)C1 | 2040 | 100 |  |
| CC1(COc2cc(C(F)(F)F)cc(C(F)(F)F)c2)CC(=O)CC(=O)C1 | 700 | 100 |  |
| O=C1CC(=O)CC(c2ccccc2Oc2ccc(F)cc2)C1 | 1160 | 100 |  |

| Compound | EC50 [1] [nM] | Efficacy (PC-12 [2]) [%] | other results |
| --- | --- | --- | --- |
| Cc1cc(C)c(C2CC(=O)CC(=O)C2)c(C)c1 | > 32000 | 100 |  |
| O=C1CC(=O)CC(c2cccc(-c3cc(F)cc(F)c3)c2)C1 | 1240 | 100 |  |
| O=C1CC(=O)CC(c2ccc(C(F)(F)F)cc2C(F)(F)F)C1 | 2560 | 100 |  |
| O=C1CC(=O)CC(c2cccc(Br)c2)C1 | 28700 | 100 |  |
| O=C1CC(=O)CC(c2cccc(Cl)c2)C1 | 6520 | 100 |  |
| O=C1CC(=O)CC(c2ccc3ccccc3c2)C1 | 6210 | 100 |  |
| CC(C)c1ccc(C2CC(=O)CC(=O)C2)cc1 | 4090 | 100 |  |
| C[C@@H]1C[C@H]2O[C@@H]2/C=C\C=C\C(=O)Cc2c(Cl)c(O)cc(O)c2C(=O)O1 |  |  | Efficacy (PC-12 [4]): 85% |
| Cc1cccc(C)c1C1CC(=O)CC(=O)C1 | 2700 | 100 |  |
| O=C1CC(=O)CC(c2ccc(Oc3cccc(Cl)c3)cc2)C1 | 3600 | 100 |  |
| CC(Oc1cc(Cl)cc(Cl)c1)C1CC(=O)CC(=O)C1 (racemic) | 1410 | 100 |  |
| O=C1CC(=O)CC(c2cccc(-c3cc(C(F)(F)F)cc(C(F)(F)F)c3)c2)C1 | 2150 | 100 |  |
| O=C1CC(=O)CC(c2ccc(Oc3ccc(F)cc3)cc2)C1 | 2370 | 100 |  |
| Cc1cc(C)cc(C2CC(=O)CC(=O)C2)c1 | 2400 | 100 |  |
| CCCc1ccc(C2CC(=O)CC(=O)C2)cc1 | 2220 | 100 |  |
| O=C1CC(=O)CC(COc2ccccc2)C1 | > 32000 | 100 |  |
| O=C1CC(=O)CC(c2cccc(-c3ccccc3)c2)C1 | 1230 | 100 |  |
| CCn1c2ccccc2c2cc(C3CC(=O)CC(=O)C3)ccc21 | 3090 | 100 |  |
| O=C1CC(=O)CC(c2ccc(Cl)cc2Cl)C1 | 4570 | 100 |  |
| Cc1ccccc1C1CC(=O)CC(=O)C1 | 3390 | 100 |  |
| O=C1CC(=O)CC(c2ccc(Oc3ccc(Cl)cc3)cc2)C1 | 2880 | 100 |  |
| CC1(COc2ccccc2)CC(=O)CC(=O)C1 | 6280 | 100 |  |
| O=C1CC(=O)CC([C@@H]2C[C@H]2c2ccccc2)C1 | 2650 | 100 |  |
| O=C1CC(=O)CC(c2cc(-c3cccc(Cl)c3)cc(C(F)(F)F)c2)C1 | 1560 | 100 |  |
